Results reported in ChEMBL document CHEMBL4765333, “Novel NO-releasing scopoletin derivatives induce cell death via mitochondrial apoptosis pathway and cell cycle arrest” (Eur J Med Chem, 2020).
Calls of active or inactive are those of the source. The calls are words filed in the database; no cut-off is given here.

Tests used:
[1] = (§1) Induction of intracellular reactive oxygen species generation in human MDA-MB-231 cells assessed as proportion of FL1-H positive cells at 1 uM measured after 24 hrs by DCFH-DA staining based flow cytometry analysis (reference value: 47.8%); assay type: functional, MDA-MB-23
MDA-MB-231 [2] = assay: Induction of apoptosis in human MDA-MB-231 cells assessed as viable cells at 1.5 uM after 24 hrs by Annexin V/propidium iodide based flow cytometric analysis (reference value: 99%); assay type: functional; conditions: read-out: Activity
In short: (§2)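 MDA-MB-231 cells (2×10^5/well) attached 24 h, then treated 24 h with 1, 1.5, 2 or 3 µM, DMSO as control. Cells harvested, PBS-washed, resuspended in binding buffer, stained with Annexin V and PI for 30 min at 37°C in the dark, and analysed by flow cytometry for quadrant percentages; three experiments.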

MDA-MB-231 [3] = assay: Induction of cell cycle arrest in human MDA-MB-231 cells assessed as accumulation at G0/G1 phase at 1.5 uM measured after 24 hrs by propidium iodide staining based flow cytometric method (reference value: 45.71%); assay type: functional
MDA-MB-231 [4] = assay: Antiproliferative activity in human MDA-MB-231 cells assessed as inhibition of cell viability at 1.5 to 3 uM pretreated with 10 uM necroptosis inhibitor, necrostatin-1 followed by addition of compound and measured after 48 hrs by MTT assay; assay type: functional, cell-based; conditions: dose 1.5-3 µM
In short: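 MDA-MB-231 cells pretreated 1 h with necrostatin-1 (10 µM) or Z-VAD-FMK (20 µM), then exposed to compound at 1.5, 2 and 3 µM for another 48 h. Inhibition rates by MTT; inhibitors alone also tested 48 h for viability. Mean ± SD, n = 3.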

MDA-MB-23 [5] = assay: Inhibition of colony formation in human MDA-MB-231 cells incubated for 24 hrs followed by culturing in fresh medium for 10 days by crystal violet staining based assay; assay type: functional, cell-based; conditions: dose 0.25-1 µM
In short: (§3)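 MDA-MB-231 seeded at 1.5×10^3 cells/well, 24 h attachment, then 24 h exposure to compound (0.25, 0.5, 1 µM) or DMSO; fresh medium for a further 10 days. Fixed in 4% paraformaldehyde 0.5 h at 4°C, crystal violet stained, dye dissolved in DMSO and absorbance read at 590 nm; performed three times.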

MDA-MB-231 [6] = assay: Induction of mitochondrial membrane potential depolarization in human MDA-MB-231 cells assessed as proportion of cells with hyperpolarized MMP at 2 uM incubated for 18 hrs by JC-1 staining based flow cytometry (reference value: 98.4%); assay type: functional
MDA-MB-231 [7] = assay: Induction of apoptosis in human MDA-MB-231 cells assessed as necrotic cell at 1 uM after 24 hrs by Annexin V/propidium iodide staining based flow cytometric analysis (reference value: 0.019%); assay type: functional; in short: as §2
[8] = Prodrug release in human MDA-MB-231 cells assessed as increase in intracellular NO level at 25 uM measured after 2.5 hrs by total nitric oxide assay; assay type: ADME, cell-based; conditions: mda-mb-23, 2.5 h
In short: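 MDA-MB-231 (2×10^5 cells/well) cultured 24 h, then treated 2.5 h with compound at 25 µM or DMSO. Cells harvested, lysed in nitric oxide assay buffer 1 h on ice; lysate NO quantified with a total nitric oxide assay kit. Mean ± SD, n = 3.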

MDA-MB-231 [9] = assay: Induction of cell cycle arrest in human MDA-MB-231 cells assessed as accumulation at S phase at 2 uM measured after 24 hrs by propidium iodide staining based flow cytometric method (reference value: 36.25%); assay type: functional
MDA-MB-231 [10] = assay: Inhibition of colony formation in human MDA-MB-231 cells at 0.25 uM incubated for 24 hrs followed by culturing in fresh medium for 10 days by crystal violet staining based assay; assay type: functional, cell-based; in short: as §3
MDA-MB-231 [11] = assay: Induction of apoptosis in human MDA-MB-231 cells assessed as increase in cleaved caspase-9 protein expression incubated for 8 hrs by Western blot analysis; assay type: functional, cell-based; conditions: dose 1.5-6 µM
In short: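 MDA-MB-231 cells (8×10^5 per 60 mm dish) attached 24 h, then exposed 8 h to 1.5, 3 or 6 µM, DMSO as control. Lysates quantified by BCA; 30 µg protein run on 4–20% SDS-PAGE, transferred to PVDF, probed for Bcl-2, Bax, Bad, cleaved caspase-9, cleaved caspase-3 and PARP, with ECL detection. Densitometric relative levels; three experiments.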

MCF7 [12] = assay: Antiproliferative activity against human MCF7 cells assessed as inhibition of cell growth rate at 10 uM measured after 48 hrs by MTT assay; assay type: functional
In short: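 MCF-7 cells in DMEM with 10% FBS exposed to a single 10 µM concentration for 48 h. Read-out by MTT (0.5 mg/ml, 4 h, DMSO dissolution, A570). Inhibition rate given versus untreated control as mean ± SD, n = 3.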

MCF7 [13] = assay: Anticancer activity against human MCF7 cells assessed as inhibition of cell proliferation measured after 48 hrs by MTT assay; assay type: functional, cell-based; conditions: MCF7, 48 h
In short: (§4)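 Cells seeded at ~5,000/well, grown 24 h to partial monolayer, then exposed 48 h at 37°C, 5% CO2 to 0.5, 1, 2, 4, 10 and 20 µM (DMSO ≤0.1%). MTT final 0.5 mg/ml for 4 h, formazan dissolved in DMSO, A570. Survival expressed as % of untreated control; IC50 from dose-response curves; three independent experiments. MDA-MB-231, MCF-7, HepG2 in DMEM; A549 and LO-2 in RPMI-1640; 10% FBS.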

MDA-MB-23 [14] = assay: Induction of mitochondrial membrane potential depolarization in human MDA-MB-231 cells incubated for 18 hrs by JC-1 staining based flow cytometry; assay type: functional, cell-based; conditions: dose 1-2 µM
[15] = Anticancer activity against human MDA-MB-231 cells assessed as inhibition of cell proliferation measured after 48 hrs by MTT assay; assay type: functional, cell-based; conditions: MDA-MB-23, 48 h; in short: as §4
MDA-MB-231 [16] = assay: Inhibition of colony formation in human MDA-MB-231 cells assessed as fewer and smaller colonies at 0.5 to 1 uM incubated for 24 hrs followed by culturing in fresh medium for 10 days by crystal violet staining based assay; assay type: functional, cell-based; conditions: dose 0.5-1 µM; in short: as §3
MDA-MB-231 [17] = assay: Induction of apoptosis in human MDA-MB-231 cells assessed as viable cells at 3 uM after 24 hrs by Annexin V/propidium iodide based flow cytometric analysis (reference value: 99%); assay type: functional; conditions: read-out: Activity; in short: as §2
MDA-MB-231 [18] = assay: Induction of apoptosis in human MDA-MB-231 cells assessed as late apoptotic cells at 2 uM after 24 hrs by Annexin V/propidium iodide based flow cytometric analysis (reference value: 0.038%); assay type: functional; in short: as §2
[19] = as §1, with “at 2” for “at 1”, “uM pretreated with ROS scavenger, NAC for 2 hrs prior to incubation with compound and” for “uM”; assay type: functional, MDA-MB-23
In short: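 MDA-MB-231 seeded at 2×10^5 cells/well, grown 24 h, pretreated with NAC (2.5 mM) for 2 h, then given 2 µM compound for 24 h. Cells loaded with DCFH-DA 30 min at 37°C in the dark, washed in PBS, resuspended in serum-free medium and read by flow cytometry; three independent experiments.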

HepG2 = assay: Anticancer activity against human HepG2 cells assessed as inhibition of cell proliferation measured after 48 hrs by MTT assay; assay type: functional, cell-based; conditions: HepG2, 48 h; in short: as §4
MDA-MB-231 [20] = assay: Induction of cell cycle arrest in human MDA-MB-231 cells assessed as accumulation at S phase at 1 uM measured after 24 hrs by propidium iodide staining based flow cytometric method (reference value: 36.25%); assay type: functional

COc1cc2cc(N)c(=O)oc2cc1OCCCOc1no[n+]([O-])c1S(=O)(=O)c1ccccc1
Activity [1]: 65% | viability at 1.5 µM (MDA-MB-231 [2]): 75.7% | Activity (MDA-MB-231 [3]): 41.85% | Activity (MDA-MB-231 [4]): inactive | inhibition (MDA-MB-23 [5]): Dose-dependent effect | Activity (MDA-MB-231 [6]): 67.8% | Activity (MDA-MB-231 [7]): 0.21% | Drug metabolism [8]: Metabolite_Detected | Activity (MDA-MB-231 [9]): 20.82% | inhibition (MDA-MB-231 [10]): Active | Activity (MDA-MB-231 [11]): Dose-dependent effect | inhibition at 10 µM (MCF7 [12]): 91.5% | IC50 (MCF7 [13]): 1910 nM | Activity (MDA-MB-23 [14]): Dose-dependent effect | IC50 [15]: 1230 nM | inhibition (MDA-MB-231 [16]): Active | viability at 3 µM (MDA-MB-231 [17]): 65.6% | Activity (MDA-MB-231 [18]): 15.8% | Activity [19]: 51% | IC50 (HepG2): 2810 nM | Activity (MDA-MB-231 [20]): 28.05%
